From ChEMBL document CHEMBL4402517, “Rational modification of Mannich base-type derivatives as novel antichagasic compounds: Synthesis, in vitro and in vivo evaluation” (Bioorg Med Chem, 2019)
Calls of active or inactive are those of the source. The rule behind the calls is not given here.

Columns and labels:
[1] = Genotoxicity in Salmonella typhimurium TA1535 harboring pSK1002 assessed as survival at 0.001 mg/ml in presence of Sprague-Dawley rat liver S9 fraction metabolic activation by SOS/umu assay relative to control; type: toxicity, subcellular; details: salmonella enterica subsp. enterica serovar typhimurium, read-out: Survival
Outline: (§1)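 Salmonella typhimurium TA1535/pSK1002 was exposed to compounds at several concentrations with or without S9 mix, and bacterial survival % was measured. β-galactosidase induction was measured colorimetrically with ONPG substrate. Genotoxicity was counted where IF ≥ 2 at ≥80% survival; runs were valid if positive controls reached IF ≥ 2.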

[2] = (§2) Toxicity in BALB/c mouse infected with Trypanosoma cruzi MHOM/Pe/2011/Arequipa;DTU 5 bloodstream trypomastigote assessed as decrease in serum alkaline phosphatase level in acute phase at 20 mg/kg/day, po administered for 5 consecutive days starting from day 8 post infection and measured at day 14 post infection by biochemical analysis relative to control; type: organism-based; design: scale not given: the % may be the effect or the level left; details: in vivo
Outline: (§3)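 Female BALB/c mice (10–12 weeks, 14–20 g; groups of three) were infected i.p. with 5 × 10^5 Arequipa bloodstream trypomastigotes. Dosing was oral at 20 mg/kg/day for 5 days, from day 8 pi (acute) or day 70 pi (chronic), as a 2 mg/ml suspension in 5% DMSO/0.5% HPMC; controls received vehicle. Cyclophosphamide 200 mg/kg i.p. was given at day 80 pi. Serum was collected 2 days post-treatment and at necropsy by cardiac puncture and compared with infected untreated controls.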

[3] = Genotoxicity in Salmonella typhimurium TA1535 harboring pSK1002 assessed as umu gene induction at 0.016 mg/ml in absence of Sprague-Dawley rat liver S9 fraction metabolic activation by SOS/umu assay relative to control; type: toxicity; details: salmonella enterica subsp. enterica serovar typhimurium, read-out: FC
Outline: (§4)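 umu induction in S. typhimurium TA1535/pSK1002, with or without S9 mix, in 96-well format. β-galactosidase read colorimetrically with ONPG substrate. Output given as relative units and induction factor (IF). The run is valid if positive controls reach IF ≥2. A compound counts as genotoxic at IF ≥2 at a concentration giving ≥80% bacterial survival.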

[4] = molecular target: Superoxide dismutase [Cu-Zn] (Homo sapiens, UniProt P00441); assay: Inhibition of human erythrocyte CuZn-SOD
Sequence of Superoxide dismutase [Cu-Zn] (P00441 whole entry): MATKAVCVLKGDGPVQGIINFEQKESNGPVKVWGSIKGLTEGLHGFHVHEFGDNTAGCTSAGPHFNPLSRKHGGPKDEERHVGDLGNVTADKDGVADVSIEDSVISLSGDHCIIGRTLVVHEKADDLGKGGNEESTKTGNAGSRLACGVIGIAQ
Outline: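 Commercial human erythrocyte CuZn-SOD. Activity measured by the Beyer–Fridovich method, tested up to 50 µM.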

Trypanosoma cruzi [5] = assay: Inhibition of Trypanosoma cruzi MHOM/Pe/2011/Arequipa;DTU 5 epimastigote Fe-SOD at 6.3 uM relative to control
Outline: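 Fe-SOD excreted by exponentially growing T. cruzi Arequipa epimastigotes cultured in supplemented MTL at 28 °C. Protein quantified by Bradford. SOD activity measured by the Beyer–Fridovich method. IC50 from inhibition curves by nonlinear regression. Mean of three independent determinations ± standard deviation.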

[6] = Genotoxicity in Salmonella typhimurium TA1535 harboring pSK1002 assessed as survival at 0.001 mg/ml in absence of Sprague-Dawley rat liver S9 fraction metabolic activation by SOS/umu assay relative to control; type: toxicity; details: salmonella enterica subsp. enterica serovar typhimurium, read-out: Survival; outline: as §1
[7] = as §2, with “change” for “decrease”, “aspartate aminotransferase” for “alkaline phosphatase”; type: organism-based; details: in vivo
[8] = Genotoxicity in Salmonella typhimurium TA1535 harboring pSK1002 assessed as umu gene induction at 0.002 mg/ml in absence of Sprague-Dawley rat liver S9 fraction metabolic activation by SOS/umu assay relative to control; type: toxicity; details: salmonella enterica subsp. enterica serovar typhimurium, read-out: FC; outline: as §4
[9] = Mutagenecity against Salmonella typhimurium TA 102 assessed as number of colonies at 22.2 ug/plate in presence of Sprague-Dawley rat S9 with metabolic activation measured after 48 hrs by Ames test (reference value: 72 +/- 1); type: toxicity, subcellular; details: salmonella enterica subsp. enterica serovar typhimurium, s9, 48 h
[10] = as §2, with “change” for “decrease”, “chronic” for “acute”, “70” for “8”, “76” for “14”, “infection” for “infection by biochemical analysis”; type: organism-based; details: in vivo; outline: as §3
[11] = Mutagenecity against Salmonella typhimurium TA1535 assessed as number of colonies at 7.4 ug/plate in absence of Sprague-Dawley rat S9 measured after 48 hrs by Ames test (reference value: 13.3 +/- 2.5); type: toxicity; details: salmonella enterica subsp. enterica serovar typhimurium, s9, 48 h
[12] = Mutagenecity against Salmonella typhimurium TA97a assessed as number of colonies at 66.7 ug/plate in absence of Sprague-Dawley rat S9 […] measured after 48 hrs by Ames test ( Rvb = 37 +/- 6.5); type: toxicity; details: salmonella enterica subsp. enterica serovar typhimurium, s9, 48 h
[13] = Mutagenecity against Salmonella typhimurium TA1535 assessed as number of colonies at 66.7 ug/plate in absence of Sprague-Dawley rat S9 measured after 48 hrs by Ames test (reference value: 13.3 +/- 2.5); type: toxicity; details: salmonella enterica subsp. enterica serovar typhimurium, s9, 48 h
[14] = Toxicity in BALB/c mouse infected with Trypanosoma cruzi MHOM/Pe/2011/Arequipa;DTU 5 bloodstream trypomastigote assessed as change in serum uric acid level in chronic phase at 20 mg/kg/day, po administered for 5 consecutive days starting from day 70 post infection measured on day 100 post infection relative to control; type: organism-based; details: in vivo
[15] = Mutagenecity against Salmonella typhimurium TA1535 assessed as number of colonies at 200 ug/plate in presence of Sprague-Dawley rat S9 measured after 48 hrs by Ames test (reference value: 5 +/- 3.6); type: toxicity, subcellular; details: salmonella enterica subsp. enterica serovar typhimurium, s9, 48 h
[16] = Mutagenecity against Salmonella typhimurium TA 100 assessed as number of colonies at 22.2 ug/plate in presence of Sprague-Dawley rat S9 with metabolic activation e measured after 48 hrs by Ames test (reference value: 47.3 +/- 5.7); type: toxicity, subcellular; details: salmonella enterica subsp. enterica serovar typhimurium, s9, 48 h
[17] = Mutagenecity against Salmonella typhimurium TA 102 assessed as number of colonies at 66.7 ug/plate in presence of Sprague-Dawley rat S9 with metabolic activation measured after 48 hrs by Ames test (reference value: 72 +/- 1); type: toxicity, subcellular; details: salmonella enterica subsp. enterica serovar typhimurium, s9, 48 h
[18] = Mutagenecity against Salmonella typhimurium TA97a assessed as number of colonies at 7.4 ug/plate in absence of Sprague-Dawley rat S9 with metabolic activation measured after 48 hrs by Ames test ( Rvb = 37 +/- 6.5); type: toxicity; details: salmonella enterica subsp. enterica serovar typhimurium, s9, 48 h
[19] = Mutagenecity against Salmonella typhimurium TA 102 assessed as number of colonies at 7.4 ug/plate in presence of Sprague-Dawley rat S9 with metabolic activation measured after 48 hrs by Ames test (reference value: 72 +/- 1); type: toxicity, subcellular; details: salmonella enterica subsp. enterica serovar typhimurium, s9, 48 h
[20] = Mutagenecity against Salmonella typhimurium TA98 assessed as number of colonies at 66.7 ug/plate in absence of Sprague-Dawley rat S9 measured after 48 hrs by Ames test (reference value: 3 +/- 2.6); type: toxicity; details: salmonella enterica subsp. enterica serovar typhimurium, s9, 48 h
Trypanosoma cruzi [21] = assay: Antitrypanosomal activity against Trypanosoma cruzi MHOM/Pe/2011/Arequipa;DTU 5 epimastigote assessed as effect on parasite glycolytic pathway by measuring change in succinate excretion after 72 hrs by H NMR method; type: functional, organism-based
Outline: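 Cells were spun at 800 × g for 10 min and culture supernatants analysed by 1H NMR. Catabolite peaks were expressed as % variation versus untreated parasites.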

[22] = as §2, with “increase” for “decrease”, “aspartate aminotransferase” for “alkaline phosphatase”; type: organism-based; details: in vivo
[23] = as §2, with “total bilirubin” for “alkaline phosphatase”; type: organism-based; design: scale not given: the % may be the effect or the level left; details: in vivo

| Structure (SMILES) | viability at 0.001 mg/ml [1] [%] | Activity [2] | fold induction at 0.016 mg/ml [3] | IC50 [4] [µM] | inhibition (Trypanosoma cruzi [5]) [%] | viability at 0.001 mg/ml [6] [%] | fold induction at 0.002 mg/ml [8] | Activity [10] [%] | other results |
| --- | --- | --- | --- | --- | --- | --- | --- | --- | --- |
| O=C(CCN1CCN(c2ccc(C(F)(F)F)cc2)CC1)c1ccc(O)cc1 | 106 | <= 30% | 0.74 | > 50 | > 50 | 114 | 0.74 | – | Activity [7]: > 10% |
| O=C(CCN1CCN(c2ccc(Cl)cc2)CC1)c1ccc(O)cc1 | 106 | <= 10% | 0.66 | > 50 | > 50 | 104 | 0.78 | > 10 | Activity [9]: 84.7; Activity [11]: 2.3; Activity [12]: 31.3; Activity [13]: 3.7; Activity [14]: > 10%; Activity [15]: 7; Activity [16]: 47.3; Activity [17]: 72.3; Activity [18]: 34.4; Activity [19]: 75; Activity [20]: 4 |
| O=C(Cn1ccnc1[N+](=O)[O-])NCc1ccccc1 [BENZNIDAZOLE] | – | – | – | – | – | – | – | > 10 | Activity (Trypanosoma cruzi [21]): Active; Activity [22]: <= 20%; Activity [23]: <= 10% |
